Measurements published in publication PMC4778717 (ChemMedChem, 2015).
≈ marks a conversion by molar mass, not a printed value. Like-named read-outs stand apart in the source and are kept apart here.

Columns and labels:
S. aureus Mu50 [1] = test: Bacteriostatic effect; format: cell-based; details: for Fold by which 7b and 12a are more effective than the antibiotic (MIC) / Fold more effective than vancomycin (MIC): S. aureus Mu50; for Fold by which 7b and 12a are more effective than the antibiotic (MIC): label = antibiotic compared; for MIC: Staphylococcus aureus; for MIC, S. aureus Mu50: MRSA strain Mu50, comparison with clinically used antibiotics; for Fold more effective than vancomycin (MIC): vs vancomycin 8 μg/ml
S. aureus 6538 = test: Bacteriostatic effect; format: cell-based
B. subtilis 168 = test: Bacteriostatic effect; format: cell-based; details: Bacillus subtilis, 168, 16 h, read-out: Bacteriostatic effect, MIC, B. subtilis 168
EcSecAN68 = EcSecAN68 (Escherichia coli, UniProt P10408); test: biochemical; parameters: species or system E. coli
Chain of EcSecAN68 (P10408 1-610): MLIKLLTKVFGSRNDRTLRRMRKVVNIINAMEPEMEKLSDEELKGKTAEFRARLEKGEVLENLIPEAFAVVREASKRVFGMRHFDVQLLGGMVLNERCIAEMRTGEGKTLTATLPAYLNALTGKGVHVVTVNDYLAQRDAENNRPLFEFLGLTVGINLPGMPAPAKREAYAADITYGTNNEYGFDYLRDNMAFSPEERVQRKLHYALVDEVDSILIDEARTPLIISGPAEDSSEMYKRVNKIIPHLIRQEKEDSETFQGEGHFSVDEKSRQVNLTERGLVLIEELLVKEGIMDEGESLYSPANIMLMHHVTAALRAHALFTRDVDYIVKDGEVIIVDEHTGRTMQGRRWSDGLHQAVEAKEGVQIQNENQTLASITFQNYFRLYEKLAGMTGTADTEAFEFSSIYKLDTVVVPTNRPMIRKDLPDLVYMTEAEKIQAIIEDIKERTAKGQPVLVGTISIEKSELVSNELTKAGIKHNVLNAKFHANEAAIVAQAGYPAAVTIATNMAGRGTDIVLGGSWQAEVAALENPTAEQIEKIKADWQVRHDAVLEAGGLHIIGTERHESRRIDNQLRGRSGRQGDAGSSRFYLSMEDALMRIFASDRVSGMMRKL

EcSecA [2] = target: T1, EcSecA (Escherichia coli, UniProt P10408); test: Ion-channel activity of SecA-liposomes in oocytes, EcSecA; format: biochemical, E. coli
T1 sequence (P10408 whole entry): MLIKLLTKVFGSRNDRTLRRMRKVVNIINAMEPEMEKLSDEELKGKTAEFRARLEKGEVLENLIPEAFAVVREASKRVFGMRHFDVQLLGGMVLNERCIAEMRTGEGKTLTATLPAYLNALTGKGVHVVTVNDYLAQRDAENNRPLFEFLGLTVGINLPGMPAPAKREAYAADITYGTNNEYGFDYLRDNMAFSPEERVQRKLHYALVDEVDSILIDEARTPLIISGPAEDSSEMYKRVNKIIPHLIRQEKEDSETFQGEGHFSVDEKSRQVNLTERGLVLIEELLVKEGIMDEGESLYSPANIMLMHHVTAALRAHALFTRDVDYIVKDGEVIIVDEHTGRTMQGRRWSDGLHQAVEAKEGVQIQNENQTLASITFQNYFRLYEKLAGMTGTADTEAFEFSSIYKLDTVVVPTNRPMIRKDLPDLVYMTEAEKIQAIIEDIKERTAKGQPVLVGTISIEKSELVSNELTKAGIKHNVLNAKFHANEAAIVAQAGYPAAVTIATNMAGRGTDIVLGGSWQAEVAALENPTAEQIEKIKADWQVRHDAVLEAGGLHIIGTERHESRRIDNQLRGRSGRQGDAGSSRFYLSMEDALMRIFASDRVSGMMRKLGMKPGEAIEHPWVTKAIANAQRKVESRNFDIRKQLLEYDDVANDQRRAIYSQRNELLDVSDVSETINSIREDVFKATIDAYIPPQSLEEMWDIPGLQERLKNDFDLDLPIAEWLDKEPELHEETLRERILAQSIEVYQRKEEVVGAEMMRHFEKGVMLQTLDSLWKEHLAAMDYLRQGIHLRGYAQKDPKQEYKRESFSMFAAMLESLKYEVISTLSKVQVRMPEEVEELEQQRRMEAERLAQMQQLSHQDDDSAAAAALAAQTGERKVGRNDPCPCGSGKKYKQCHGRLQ
In short: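 SecA reconstituted with liposomes, plus proOmpA, 2 mM ATP, 1 mM Mg(OAc)2 and varied test compound concentrations, was injected into Xenopus laevis oocytes (120 ng liposomes, 120 ng SecA, 14 ng proOmpA per 50 nl). Oocytes were held 3 hr at 23 C, then current was recorded by voltage clamp for 1 min. Net channel current came from inward and outward currents.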

EcSecA [3] = target: T1, EcSecA; test: Intrinsic ATPase activity of full EcSecA; format: biochemical, E. coli
E. coli NR698 = test: Bacteriostatic effect; format: cell-based; details: Escherichia coli, NR698, 24 h, read-out: MIC, E. coli NR698
BsSecA = BsSecA (Bacillus subtilis, UniProt P28366); test: Ion-channel activity of SecA-liposomes in oocytes, BsSecA; format: biochemical
Chain of BsSecA (P28366 whole entry): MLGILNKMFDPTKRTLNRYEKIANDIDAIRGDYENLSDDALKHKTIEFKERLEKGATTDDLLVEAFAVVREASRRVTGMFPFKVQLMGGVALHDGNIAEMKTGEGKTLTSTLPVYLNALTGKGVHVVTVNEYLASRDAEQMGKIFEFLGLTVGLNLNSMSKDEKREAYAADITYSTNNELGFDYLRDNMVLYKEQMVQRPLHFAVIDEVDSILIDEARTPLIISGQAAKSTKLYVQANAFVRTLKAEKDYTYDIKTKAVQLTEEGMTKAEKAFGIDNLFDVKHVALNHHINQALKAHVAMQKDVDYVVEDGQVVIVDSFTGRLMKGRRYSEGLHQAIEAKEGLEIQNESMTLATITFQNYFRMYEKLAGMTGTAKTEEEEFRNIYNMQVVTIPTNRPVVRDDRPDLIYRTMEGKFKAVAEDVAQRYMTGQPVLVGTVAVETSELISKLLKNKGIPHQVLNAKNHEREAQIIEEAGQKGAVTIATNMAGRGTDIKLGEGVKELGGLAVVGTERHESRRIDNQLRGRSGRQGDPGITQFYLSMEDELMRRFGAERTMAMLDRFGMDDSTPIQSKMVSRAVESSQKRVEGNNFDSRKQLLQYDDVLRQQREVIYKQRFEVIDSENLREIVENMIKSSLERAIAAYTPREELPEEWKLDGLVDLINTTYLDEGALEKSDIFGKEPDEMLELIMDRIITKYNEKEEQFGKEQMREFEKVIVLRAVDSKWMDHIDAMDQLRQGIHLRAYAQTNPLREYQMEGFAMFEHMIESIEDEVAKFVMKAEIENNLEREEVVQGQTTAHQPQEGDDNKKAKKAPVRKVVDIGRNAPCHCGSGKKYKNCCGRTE
In short: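 Purified SecA was reconstituted into liposomes. After 3 hr at 23 C, ion current was recorded for 1 min by voltage clamp. Net inward/outward current gave channel opening.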

SaSecA1 = target: T2, SaSecA1 (Staphylococcus aureus, UniProt O06446); test: Ion-channel activity of SecA-liposomes in oocytes, SaSecA1; format: biochemical
T2 sequence (O06446 1-843): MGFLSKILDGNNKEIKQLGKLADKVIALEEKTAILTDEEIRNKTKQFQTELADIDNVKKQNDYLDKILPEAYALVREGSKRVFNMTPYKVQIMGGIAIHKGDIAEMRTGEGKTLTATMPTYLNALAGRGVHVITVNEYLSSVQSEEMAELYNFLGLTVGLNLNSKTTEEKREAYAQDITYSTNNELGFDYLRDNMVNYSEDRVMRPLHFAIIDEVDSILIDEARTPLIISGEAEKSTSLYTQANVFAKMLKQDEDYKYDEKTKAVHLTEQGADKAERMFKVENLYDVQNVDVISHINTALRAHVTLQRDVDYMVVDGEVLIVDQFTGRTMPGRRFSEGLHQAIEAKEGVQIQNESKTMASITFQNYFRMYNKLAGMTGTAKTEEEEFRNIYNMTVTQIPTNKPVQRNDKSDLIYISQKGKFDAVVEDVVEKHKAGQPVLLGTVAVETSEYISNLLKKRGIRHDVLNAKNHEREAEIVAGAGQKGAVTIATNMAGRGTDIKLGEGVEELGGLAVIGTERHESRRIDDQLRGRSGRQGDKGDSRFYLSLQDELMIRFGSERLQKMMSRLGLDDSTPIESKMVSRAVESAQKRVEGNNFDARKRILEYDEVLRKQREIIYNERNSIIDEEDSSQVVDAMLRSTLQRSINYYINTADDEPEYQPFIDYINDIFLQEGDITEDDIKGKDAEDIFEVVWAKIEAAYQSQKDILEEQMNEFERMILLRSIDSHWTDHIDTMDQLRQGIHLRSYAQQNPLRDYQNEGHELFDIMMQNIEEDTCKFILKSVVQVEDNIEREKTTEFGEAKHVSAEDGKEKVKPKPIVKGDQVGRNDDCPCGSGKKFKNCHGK

S. aureus Mu3 = test: Bacteriostatic effect; format: cell-based; details: Staphylococcus aureus, MU3, 16 h, read-out: Bacteriostatic effect, MIC, S. aureus Mu3
S. aureus N315 = test: Bacteriostatic effect; format: cell-based; details: Staphylococcus aureus, N315, 16 h, read-out: Bacteriostatic effect, MIC, S. aureus N315
SpSecA = SpSecA (Streptococcus pyogenes, UniProt Q99Y96); test: Ion-channel activity of SecA-liposomes in oocytes, SpSecA; format: biochemical
Chain of SpSecA (Q99Y96 whole entry): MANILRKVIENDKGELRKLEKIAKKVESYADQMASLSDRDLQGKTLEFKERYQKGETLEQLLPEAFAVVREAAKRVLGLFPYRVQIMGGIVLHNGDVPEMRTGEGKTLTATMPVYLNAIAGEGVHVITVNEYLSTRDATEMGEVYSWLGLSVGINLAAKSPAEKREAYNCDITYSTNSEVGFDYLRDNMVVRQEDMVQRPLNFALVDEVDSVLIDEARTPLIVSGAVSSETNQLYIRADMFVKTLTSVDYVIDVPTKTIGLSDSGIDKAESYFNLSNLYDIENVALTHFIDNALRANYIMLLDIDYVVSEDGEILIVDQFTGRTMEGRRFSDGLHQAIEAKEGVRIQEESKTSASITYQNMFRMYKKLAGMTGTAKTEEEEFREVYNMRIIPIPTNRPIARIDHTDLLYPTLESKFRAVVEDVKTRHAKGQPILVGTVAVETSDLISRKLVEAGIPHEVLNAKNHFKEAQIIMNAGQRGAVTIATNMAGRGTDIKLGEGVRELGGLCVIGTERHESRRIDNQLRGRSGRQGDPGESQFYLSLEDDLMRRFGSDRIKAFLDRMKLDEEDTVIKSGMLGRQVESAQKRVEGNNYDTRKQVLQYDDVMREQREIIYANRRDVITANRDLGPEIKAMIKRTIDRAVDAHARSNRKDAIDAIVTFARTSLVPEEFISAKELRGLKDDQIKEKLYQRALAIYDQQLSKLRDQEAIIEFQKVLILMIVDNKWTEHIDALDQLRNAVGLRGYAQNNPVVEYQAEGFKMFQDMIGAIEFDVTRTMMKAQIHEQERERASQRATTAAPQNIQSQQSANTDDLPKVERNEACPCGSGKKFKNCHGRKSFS

S. aureus K2068 (MepA++) = test: Bacteriostatic effect; format: cell-based; details: Staphylococcus aureus, read-out: Bacteriostatic effect, MIC, MepA++ K2068
S. aureus K1758 (NorA−) = test: Bacteriostatic effect; format: cell-based; details: Staphylococcus aureus, read-out: Bacteriostatic effect, MIC, NorA− K1758
S. aureus K2908 (MepA−) = test: Bacteriostatic effect; format: cell-based; details: Staphylococcus aureus, read-out: Bacteriostatic effect, MIC, MepA− K2908
EcSecA [4] = target: T1, EcSecA; test: In vitro translocation activity with SecA-liposomes; format: biochemical, E. coli; details: reconstituted SecA-only liposomes, proOmpA, immunoblots
In short: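 Reconstituted SecA-only liposomes (stored at −80 °C, frozen-thawed once), E. coli SecA and proOmpA added separately to translocation buffer before the reaction, with 12 μg liposomes per reaction and varied SecA amounts. Test compound at various concentrations; reaction at 37 °C for 45 min. proOmpA translocation efficiency read by immunoblot.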

S. aureus K2361 (NorA++) = test: Bacteriostatic effect; format: cell-based; details: Staphylococcus aureus, read-out: Bacteriostatic effect, MIC, NorA++ K2361
BaSecA1 = BaSecA1 (Bacillus anthracis, UniProt Q81X26); test: biochemical; parameters: species or system B. anthracis
Chain of BaSecA1 (Q81X26 whole entry, looked up): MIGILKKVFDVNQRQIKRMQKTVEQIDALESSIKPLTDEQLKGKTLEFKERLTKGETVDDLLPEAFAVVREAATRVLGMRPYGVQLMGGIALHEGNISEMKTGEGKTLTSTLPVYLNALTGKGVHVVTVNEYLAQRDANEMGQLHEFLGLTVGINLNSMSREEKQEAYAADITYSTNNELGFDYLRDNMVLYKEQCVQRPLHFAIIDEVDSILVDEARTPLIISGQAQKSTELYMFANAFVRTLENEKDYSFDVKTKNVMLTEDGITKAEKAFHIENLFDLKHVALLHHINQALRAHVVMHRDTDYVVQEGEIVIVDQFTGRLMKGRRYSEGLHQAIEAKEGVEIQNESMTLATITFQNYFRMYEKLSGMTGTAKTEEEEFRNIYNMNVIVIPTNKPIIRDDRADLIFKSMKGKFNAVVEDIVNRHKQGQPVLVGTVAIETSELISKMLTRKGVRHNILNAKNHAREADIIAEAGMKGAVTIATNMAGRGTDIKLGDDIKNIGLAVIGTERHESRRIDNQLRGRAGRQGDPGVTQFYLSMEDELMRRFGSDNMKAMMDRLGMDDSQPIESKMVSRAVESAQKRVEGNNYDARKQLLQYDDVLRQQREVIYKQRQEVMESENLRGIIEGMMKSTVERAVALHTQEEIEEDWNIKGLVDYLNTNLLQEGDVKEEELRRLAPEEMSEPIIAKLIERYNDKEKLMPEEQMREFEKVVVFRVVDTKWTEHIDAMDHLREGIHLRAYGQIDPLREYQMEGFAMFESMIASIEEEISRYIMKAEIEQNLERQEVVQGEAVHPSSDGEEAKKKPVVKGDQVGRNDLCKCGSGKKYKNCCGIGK

S. aureus Newman = test: Bacteriostatic effect; format: cell-based; details: Staphylococcus aureus, 16 h, read-out: Bacteriostatic effect, MIC, S. aureus Newman
S. aureus Mu50 [5] = test: Bactericidal effect; format: cell-based; details: at 50 μM, 2 hr treatment
In short: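 S. aureus Mu50 cells in log phase (OD600 ≈ 0.5) were mixed with a range of test compound concentrations and shaken at 1,000 rpm at 37 °C for 2 hr. Cultures were serially diluted in LB broth, plated on LB agar and incubated at 37 °C overnight. Colony-forming units were counted, and the bactericidal effect was taken as the reduction in CFU.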

[6] = MRSA, read-out: MIC, S. aureus Mu50
[7] = Staphylococcus aureus, 6538, 16 h, read-out: Bacteriostatic effect, MIC, S. aureus 6538
[8] = Staphylococcus aureus, 6538, 24 h, read-out: MIC, S. aureus 6538
[9] = MU50, 16 h, read-out: Bacteriostatic effect, MIC, S. aureus Mu50

CO[C@H]1/C=C/O[C@@]2(C)Oc3c(C)c(O)c4c(O)c(c(/C=N/N5CCN(C)CC5)c(O)c4c3C2=O)NC(=O)/C(C)=C\C=C\[C@H](C)[C@H](O)[C@@H](C)[C@@H](O)[C@@H](C)[C@H](OC(C)=O)[C@@H]1C [rifampicin]
Fold by which 7b and 12a are more effective than the antibiotic (MIC) (S. aureus Mu50 [1]): > 1300 fold | MIC (S. aureus Mu50 [1]; [6]): 1000 µg/mL

NC[C@H]1O[C@H](O[C@H]2[C@H](O)[C@@H](O[C@H]3O[C@H](CO)[C@@H](O)[C@H](N)[C@H]3O)[C@H](N)C[C@@H]2N)[C@H](O)[C@@H](O)[C@@H]1O [kanamycin]
MIC, S. aureus Mu50 (S. aureus Mu50 [1]): 1000 µg/mL (≈ 2060 µM) | Fold by which 7b and 12a are more effective than the antibiotic (MIC) (S. aureus Mu50 [1]): > 1300 fold

CC1(C)S[C@@H]2[C@H](NC(=O)[C@H](N)c3ccccc3)C(=O)N2[C@H]1C(=O)O [ampicillin]
Fold by which 7b and 12a are more effective than the antibiotic (MIC) (S. aureus Mu50 [1]): > 1300 fold | MIC (S. aureus Mu50 [1]; [6]): 1000 µg/mL

polymyxin B
MIC, S. aureus Mu50 (S. aureus Mu50 [1]): 31 µg/mL | Fold by which 7b and 12a are more effective than the antibiotic (MIC) (S. aureus Mu50 [1]): > 40 fold

CC[C@H]1OC(=O)[C@H](C)[C@@H](O[C@H]2C[C@@](C)(OC)[C@@H](O)[C@H](C)O2)[C@H](C)[C@@H](O[C@@H]2O[C@H](C)C[C@H](N(C)C)[C@H]2O)[C@](C)(O)C[C@@H](C)C(=O)[C@H](C)[C@@H](O)[C@]1(C)O [erythromycin]
Fold by which 7b and 12a are more effective than the antibiotic (MIC) (S. aureus Mu50 [1]): > 1600 fold | MIC (S. aureus Mu50 [1]; [6]): 1250 µg/mL

FC(F)(F)c1cc(-c2nnc(Sc3cc(Cl)nc(Sc4ccccc4)n3)[nH]2)cc(C(F)(F)F)c1 [Compound 12a, 4-((5-(3,5-Bis(trifluoromethyl)phenyl)-4H-1,2,4-triazol-3-yl)thio)-6-chloro-2-(phenylthio) Pyrimidine]
MIC (S. aureus 6538; [7]): 1.8 µM (≈ 0.961 µg/mL) | MIC (S. aureus 6538; [8]): 1.8 µM (≈ 0.961 µg/mL) | MIC (B. subtilis 168): 0.8 µM (≈ 0.427 µg/mL) | IC50 (EcSecAN68): 20 µM | IC50 (EcSecA [2]): 1300 nM | IC50 (EcSecA [3]): > 200 µM | MIC (E. coli NR698): 3.1 µM (≈ 1.66 µg/mL) | IC50 (BsSecA): 2300 nM | IC50 (SaSecA1): 1000 nM | MIC (S. aureus Mu3): 1.6 µM (≈ 0.854 µg/mL) | MIC (S. aureus N315): 0.8 µM (≈ 0.427 µg/mL) | IC50 (SpSecA): 1300 nM | MIC (S. aureus K2068 (MepA++)): 1.3 µM (≈ 0.694 µg/mL) | MIC (S. aureus K1758 (NorA−)): 1.6 µM (≈ 0.854 µg/mL) | MIC (S. aureus K2908 (MepA−)): 1 µM (≈ 0.534 µg/mL) | IC50 (EcSecA [4]): 4.8 µM | Fold more effective than vancomycin (MIC) (S. aureus Mu50 [1]): 18 fold | MIC (S. aureus Mu50 [1]; [6]): 0.43 µg/mL | MIC (S. aureus Mu50 [1]; [9]): 0.8 µM | MIC (S. aureus K2361 (NorA++)): 1.8 µM (≈ 0.961 µg/mL) | IC50 (BaSecA1): 1000 nM

CSc1nc(Cl)cc(Sc2nnc(-c3cc(C(F)(F)F)cc(C(F)(F)F)c3)[nH]2)n1 [Compound 7b, 4-((5-(3,5-Bis(trifluoromethyl)phenyl)-4H-1,2,4-triazol-3-yl)thio)-6-chloro-2-(methylthio)pyrimidine]
MIC (S. aureus Newman): 1.6 µM (≈ 0.755 µg/mL) | MIC (S. aureus 6538; [7]): 3.1 µM (≈ 1.46 µg/mL) | MIC (S. aureus 6538; [8]): 3.1 µM (≈ 1.46 µg/mL) | MIC (B. subtilis 168): 1.6 µM (≈ 0.755 µg/mL) | Mode of inhibition, SecA-liposome channel activity, EcSecA (EcSecA [2]; inhibition kinetics, Figure 4): non-competitive inhibitor | IC50 (EcSecA [3]): > 200 µM | MIC (E. coli NR698): 4.7 µM (≈ 2.22 µg/mL) | Mode of inhibition, SecA-liposome channel activity, SaSecA (SaSecA1; inhibition kinetics, Figure 4): non-competitive inhibitor | MIC (S. aureus Mu3): 3.1 µM (≈ 1.46 µg/mL) | MIC (S. aureus N315): 0.8 µM (≈ 0.377 µg/mL) | MIC (S. aureus K2068 (MepA++)): 3.1 µM (≈ 1.46 µg/mL) | MIC (S. aureus K1758 (NorA−)): 3.1 µM (≈ 1.46 µg/mL) | MIC (S. aureus K2908 (MepA−)): 2.1 µM (≈ 0.991 µg/mL) | IC50 (EcSecA [4]): 2 µM | Decrease of CFU of S. aureus Mu50 (S. aureus Mu50 [5]): 2 log units | Fold more effective than vancomycin (MIC) (S. aureus Mu50 [1]): 10 fold | MIC (S. aureus Mu50 [1]; [6]): 0.75 µg/mL | MIC (S. aureus Mu50 [1]; [9]): 1.6 µM | MIC (S. aureus K2361 (NorA++)): 3.1 µM (≈ 1.46 µg/mL)

CCn1cc(C(=O)O)c(=O)c2cc(F)c(N3CCNCC3)cc21 [norfloxacin]
Fold by which 7b and 12a are more effective than the antibiotic (MIC) (S. aureus Mu50 [1]): > 330 fold
